Assay results reported in article PMC5746459 (Journal of medicinal chemistry, 2017).
“Also recorded” adds a separate entry of the source. Where a name gives a salt, the structure may show the parent alone.

What was measured:
Swiss Webster mice [1] = experiment: Locomotor activity in mice; type: in vivo, mouse; settings: i.p., 1 h session; for effect on locomotor activity: cocaine 5–40 mg/kg, 10a 3–56 mg/kg
Swiss Webster mice [2] = experiment: Drug discrimination, mice trained to discriminate cocaine from saline; type: in vivo, mouse; settings: for overall group response rate, % of control performance: mice, drug discrimination sessions, all doses tested
[3] = Phase I metabolic stability in mouse liver microsomes; type: in vitro ADME; settings: mouse liver microsomes with and without NADPH
How it was run: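 Test compound at 10 uM final was incubated in triplicate with 0.5 mg/mL mouse liver microsomes in 100 mM potassium phosphate, pH 7.4. The NADPH regenerating system contained 1.3 mM NADPH, 3.3 mM glucose 6-phosphate, 3.3 mM MgCl2, 0.4 U/mL glucose-6-phosphate dehydrogenase and sodium citrate. Reactions were started by adding microsomes, with cofactor-free controls. Percent remaining over time was measured by LC/MS/MS; mean ± S.E.M., n=3 per time point.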

human DAT (hDAT) WT = human DAT (hDAT) WT (Homo sapiens, UniProt Q01959); experiment: [3H]DA uptake inhibition in COS7 cells transiently expressing DAT WT; type: cell-based
Sequence of human DAT (hDAT) WT (Q01959 whole entry): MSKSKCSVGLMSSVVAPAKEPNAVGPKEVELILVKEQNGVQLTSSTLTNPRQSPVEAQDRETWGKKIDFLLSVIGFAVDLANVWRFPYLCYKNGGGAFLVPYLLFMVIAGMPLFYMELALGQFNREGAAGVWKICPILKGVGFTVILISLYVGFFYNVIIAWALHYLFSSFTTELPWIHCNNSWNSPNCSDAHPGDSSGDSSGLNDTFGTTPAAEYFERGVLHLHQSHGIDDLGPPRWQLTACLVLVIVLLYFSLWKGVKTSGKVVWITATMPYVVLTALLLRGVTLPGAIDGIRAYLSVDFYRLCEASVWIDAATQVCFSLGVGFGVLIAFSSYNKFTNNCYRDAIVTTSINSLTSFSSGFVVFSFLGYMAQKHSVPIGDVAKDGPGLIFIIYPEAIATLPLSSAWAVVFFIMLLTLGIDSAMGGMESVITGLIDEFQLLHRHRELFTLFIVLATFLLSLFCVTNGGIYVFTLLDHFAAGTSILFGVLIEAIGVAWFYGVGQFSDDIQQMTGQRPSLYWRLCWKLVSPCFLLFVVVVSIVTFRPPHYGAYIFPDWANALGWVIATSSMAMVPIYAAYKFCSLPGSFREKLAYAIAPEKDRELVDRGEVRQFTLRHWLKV

mice = settings: previous studies; cited from earlier work

SMILES: CN(C)CCN1C2CCC1CC(OC(c1ccc(F)cc1)c1ccc(F)cc1)C2 (stereo not shown) [10a, 2-(3-(bis(4-fluorophenyl)methoxy)-8-azabicyclo[3.2.1]octan-8-yl)-N,N-dimethylethanamine Oxalate]
- effect on locomotor activity (Swiss Webster mice [1]): None of the doses of 10a significantly increased activity counts more than vehicle; also recorded: failed to produce a significant increase in locomotor activity; also recorded: did not significantly increase locomotor activity
- substitution for cocaine discriminative stimulus (Swiss Webster mice [2]; mice trained with cocaine 10 mg/kg vs saline, 5 or 30 min pretreatment): failed to substitute for cocaine; also recorded: did not generalize to the cocaine discriminative stimulus
- overall group response rate, % of control performance (Swiss Webster mice [2]): ≥ 50%
- Phase I metabolic stability [3]: complete stability under all conditions
- DA uptake inhibition potency relative to cocaine (times higher) (human DAT (hDAT) WT): > 4

SMILES: COC(=O)[C@H]1[C@@H](OC(=O)c2ccccc2)C[C@@H]2CC[C@H]1N2C [compound 1, cocaine, reference compound]
- maximum locomotor activity, % of activity counts compared to vehicle (Swiss Webster mice [1]; 20 and 40 mg/kg): ≈ 300%
- effect on locomotor activity (Swiss Webster mice [1]): dose-dependently increased locomotion
- overall group response rate, % of control performance (Swiss Webster mice [2]): ≥ 50%

SMILES: CN1[C@H]2CC[C@@H]1[C@@H](c1cc(-c3ccccc3)no1)[C@H](OC(c1ccc(F)cc1)c1ccc(F)cc1)C2 [S-(+)-19a, S-(+)-2β-(3-Phenylisoxazol-5-yl)-3α-[bis(4-fluorophenyl)methoxy]tropane]
- Ki (human DAT (hDAT) WT; read-out: DAT WT Ki, [3H]DA uptake inhibition, COS7 cells transiently expressing DAT WT, mean [s.e.m. interval]): 212 nM

SMILES: Cc1ccc(C2CC3CCC(C2c2cc(-c4ccc(Cl)cc4)no2)N3C)cc1 (stereo not shown) [compound 5]
- stimulation of locomotor activity (mice): fails to stimulate locomotor activity in mice

SMILES: NCCc1ccc(O)c(O)c1 [Dopamine, reference compound]
- Km (human DAT (hDAT) WT; read-out: DAT WT, Dopamine (kM), [3H]DA uptake, COS7 cells transiently expressing DAT WT, mean [s.e.m. interval]): 0.999 µM

SMILES: Cc1ccc(-c2cc(C3C(c4ccc(Cl)cc4)CC4CCC3N4C)on2)cc1 (stereo not shown) [compound 6]
- stimulation of locomotor activity (mice): does stimulate locomotion

SMILES: CN(C)CCN1C2CCC1CC(NC(c1ccc(F)cc1)c1ccc(F)cc1)C2 (stereo not shown) [10b, N-(Bis(4-fluorophenyl)methyl)-8-(2-(dimethylamino)ethyl)-8-azabicyclo[3.2.1]octan-3-amine Oxalate]
- DA uptake inhibition potency relative to cocaine (times higher) (human DAT (hDAT) WT): > 4
